Tests used:
[1] = Apparent Michaelis-Menten constant (Km (app)) for the metabolic intermediary complex formation was reported.; assay type: ADME; conditions: read-out: Km app
Method in brief: (§1)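 Liver microsomes from male Sprague-Dawley rats (200–240 g) pretreated with phenobarbital ip (three daily injections of 80, then 40 mg/kg on day 4), isolated by gel filtration. Incubation at 25 °C, 1 mg/mL protein, 50 mM potassium phosphate pH 7.5, 10 mM MgCl2, with substrate. Started by NADPH. ΔA455–490 per μmol P-450 versus time read by difference spectroscopy. Vmax(obsd) and Km(app) come from linear plots over a defined substrate range.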

[2] = Compound was tested for the maximal velocity of metabolic intermediary complex formation; assay type: ADME; method in brief: as §1

SMILES	Km [1] [µM]	Vmax [2]
C[C@H](N)Cc1ccccc1.Cl	~280	~ 1.6
CCC[C@H](N)Cc1ccccc1.Cl	32	9.1
CCC[C@@H](N)Cc1ccccc1.Cl	28	5.1
C[C@@H](N)Cc1ccccc1.Cl	~270	~ 1.5
CCCC[C@H](N)Cc1ccccc1.Cl	21	10.5
CCC(N)Cc1ccccc1.Cl (stereo unspecified)	30	4
CC[C@@H](N)Cc1ccccc1.Cl	23	3.2
CCCC[C@@H](N)Cc1ccccc1.Cl	16	5.7
